Measurements: ChEMBL document CHEMBL1143890, “Discovery of long-acting N-(cyanomethyl)-N-alkyl-L-prolinamide inhibitors of dipeptidyl peptidase IV” (Bioorg Med Chem, 2008)
Active and inactive are the calls of the source. The calls are words filed in the database; no cut-off is given here.

Tests used:
Rattus norvegicus [1] = species: Rattus norvegicus; test: animal or person; conditions: Sprague-Dawley, Plasma, po, 6 h, read-out: Inhibition
Dipeptidyl peptidase 8 = Dipeptidyl peptidase 8 (Homo sapiens, UniProt Q6V1X1); test: Inhibition of human DPP8
Sequence of Dipeptidyl peptidase 8 (Q6V1X1 whole entry): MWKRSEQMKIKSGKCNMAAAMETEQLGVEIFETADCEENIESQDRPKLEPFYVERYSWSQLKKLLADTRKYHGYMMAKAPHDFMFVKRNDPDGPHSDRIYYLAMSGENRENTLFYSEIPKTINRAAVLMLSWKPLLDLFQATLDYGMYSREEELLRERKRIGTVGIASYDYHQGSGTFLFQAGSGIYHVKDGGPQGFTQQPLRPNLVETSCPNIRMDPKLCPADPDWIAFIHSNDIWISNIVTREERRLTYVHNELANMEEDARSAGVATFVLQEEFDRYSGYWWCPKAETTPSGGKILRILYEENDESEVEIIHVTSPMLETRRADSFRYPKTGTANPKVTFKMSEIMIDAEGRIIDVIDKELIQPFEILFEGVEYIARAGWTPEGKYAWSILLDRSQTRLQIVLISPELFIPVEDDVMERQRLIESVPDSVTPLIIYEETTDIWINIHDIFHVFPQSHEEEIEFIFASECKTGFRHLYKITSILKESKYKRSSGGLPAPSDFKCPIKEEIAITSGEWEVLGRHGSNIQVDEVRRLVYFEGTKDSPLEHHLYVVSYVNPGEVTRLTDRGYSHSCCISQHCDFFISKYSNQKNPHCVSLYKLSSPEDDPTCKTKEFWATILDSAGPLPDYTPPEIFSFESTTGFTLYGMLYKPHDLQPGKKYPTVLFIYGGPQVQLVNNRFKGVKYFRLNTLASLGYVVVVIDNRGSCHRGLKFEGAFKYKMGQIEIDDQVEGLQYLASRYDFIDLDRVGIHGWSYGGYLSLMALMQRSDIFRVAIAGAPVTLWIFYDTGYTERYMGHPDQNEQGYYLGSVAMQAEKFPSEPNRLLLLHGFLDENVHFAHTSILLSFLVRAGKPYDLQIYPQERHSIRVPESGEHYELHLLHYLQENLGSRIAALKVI

Rattus norvegicus [2] = test: Ex vivo inhibition of DPP4 in Sprague-Dawley rat plasma at 0.3 mg/kg, po after 9 hrs; assay type: functional
Summary of the method: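 Male Sprague–Dawley rats, 6–7 weeks old, fasted at least 8 h, then given a single oral dose of 0.3 mg/kg in 0.5% methyl cellulose. Jugular vein blood was drawn before dosing and at 0.25–9 h after. Plasma was mixed with Gly-Pro-AMC (added as a 60 µM solution). The initial rate over the first 15 min was read at 37 °C (ex 355/em 460 nm). Inhibition is expressed as % of basal activity.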

Rattus norvegicus [3] = test: Reduction of glucose level in Sprague-Dawley rat plasma at 1 mg/kg, po after 7 hrs by multiple glucose tolerance test; assay type: functional, organism-based; design: dose 1 mg/kg
Summary of the method: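 Male SD rats (364–473 g), fasted at least 20 h, were dosed orally at −0.5 h with 1 mg/kg or with vehicle (0.5% methyl cellulose). Oral glucose, 1 g/kg, was given at 0 and 6 h. Tail vein plasma was taken at −0.08 to 8 h, stored at −80 °C, and assayed by glucose oxidase-peroxidase. Results are mean ± SEM (n = 7), compared with vehicle by Student's t test.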

SMILES | inhibition in vivo at 0.3 mg/kg (Rattus norvegicus [1]) | further results
C[C@@H]1N[C@H](C(=O)N(C)CC#N)C[C@@H]1C(=O)N(C)C | 55% | IC50 (Dipeptidyl peptidase 8): > 100 µM
CCN(CC#N)C(=O)[C@@H]1C[C@H](C(=O)N(C)C)[C@H](C)N1 | 73% | inhibition in vivo at 0.3 mg/kg (Rattus norvegicus [2]): 62%; IC50 (Dipeptidyl peptidase 8): > 100 µM; Activity (Rattus norvegicus [3]): Active
CCN(CC#N)C(=O)[C@@H]1C[C@H](C(=O)N2CCCCC2)[C@H](C)N1 | 60% | –
CCN(CC#N)C(=O)[C@@H]1C[C@H](C(=O)N2CCOCC2)[C@H](C)N1 | 65% | –
C=CCN(CC#N)C(=O)[C@@H]1C[C@H](C(=O)N(C)C)[C@H](C)N1 | 19% | –
CCN(CC#N)C(=O)[C@@H]1C[C@H](C(=O)N2Cc3ccccc3C2)[C@H](C)N1 | 64% | –
C[C@@H]1N[C@H](C(=O)N(CC#N)C2CC2)C[C@@H]1C(=O)N(C)C | 29% | –
CC[C@@H]1N[C@H](C(=O)N2CCC[C@H]2C#N)C[C@@H]1C(=O)N(C)C | 45% | –
C[C@@H]1N[C@H](C(=O)N2CCC[C@H]2C#N)C[C@@H]1C(=O)N(C)C | 89% | inhibition in vivo at 0.3 mg/kg (Rattus norvegicus [2]): 83%
C[C@@H]1N[C@H](C(=O)N2CCC[C@H]2C#N)C[C@@H]1CC(=O)N(C)C | 40% | –
CCN(CC#N)C(=O)[C@@H]1C[C@H](C(=O)N2CCCC2)[C@H](C)N1 | 53% | –
C#CCN(CC#N)C(=O)[C@@H]1C[C@H](C(=O)N(C)C)[C@H](C)N1 | 18% | –
CCN(CC#N)C(=O)[C@@H]1C[C@H](C(=O)NCc2ccccc2)[C@H](C)N1 | 31% | –
